Active and inactive are the calls of the source.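 How the source made its calls: active means GFP response above 150% of the DMSO control; inconclusive means fewer than 70 events counted in any yeast strain; inactive means the rest.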
Assay: LAP4-GFP expression modulators in yeast, confirmation, cell-based, cherry picks, flow cytometry, mother/daughter gates (AID 2271);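 further: ratio of sample to DMSO plate mean so 100% equals DMSO level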
Conditions: S. cerevisiae LAP4-GFP strain, 3 h, at 10 µM, stronger effect = higher value
Procedure, shortened: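 System: Alexa 633-stained baker's yeast GFP-fusion strain; quantity: 0.2 OD600 cells; timing: compound exposure 3 h at 30 °C, end-over-end rotation; detection: HT flow cytometry, GFP fluorescence channel; measure: per-gate (all, mother, daughter) GFP response vs DMSO; control set: DMSO-only negative wells, rapamycin 400 ng/mL positive wells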

Row | Structure (SMILES) | GFP response relative to DMSO
1 | O=C1NC(=S)N(c2ccccc2)C(=O)/C1=C/c1ccco1 | 112% (inactive)
2 | O=C1NC(=O)N(Cc2ccco2)C(=O)/C1=C/c1ccc(-c2cccc([N+](=O)[O-])c2)o1 | 167% (active)
3 | CC1(C)OC(c2ccccc2)=C/C(=C/C=C2C(=O)NC(=S)NC2=O)O1 | 203% (active)
4 | O=C1NC(=O)N(CCc2ccc(F)cc2)C(=O)/C1=C/c1cccs1 | 152% (active)
5 | C[C@]12CCC(=O)C(O)=C1CC[C@@H]1[C@@H]2CC[C@]2(C)C(=O)CC[C@@H]12 | 102% (inactive)
6 | CN1CCN(c2ccc([N+](=O)[O-])c(Sc3ccccn3)c2)CC1 | 95.4% (inactive)
7 | O=C1/C(=C\c2ccc(Cl)c(Cl)c2)N2CCC1CC2 | 124% (inactive)
8 | CCC(C)N1C(=O)/C(=C\c2cnc(N(C)C)nc2)C(=O)NC1=S (centres undefined) | 97.4% (inactive)
9 | Nc1ccc2ccc3cccc[n+]3c2c1 | 181% (active)

Same assay, conditions: S. cerevisiae LAP4-GFP strain, 3 h, measured here: daughter cell gate response, at 10 µM, stronger effect = higher value

Row | Structure (SMILES) | GFP response relative to DMSO [%]
10 | O=C1NC(=S)N(c2ccccc2)C(=O)/C1=C/c1ccco1 | 116
11 | O=C1NC(=O)N(Cc2ccco2)C(=O)/C1=C/c1ccc(-c2cccc([N+](=O)[O-])c2)o1 | 151
12 | O=C1NC(=O)N(CCc2ccc(F)cc2)C(=O)/C1=C/c1cccs1 | 142
13 | C[C@]12CCC(=O)C(O)=C1CC[C@@H]1[C@@H]2CC[C@]2(C)C(=O)CC[C@@H]12 | 102
14 | CN1CCN(c2ccc([N+](=O)[O-])c(Sc3ccccn3)c2)CC1 | 96
15 | O=C1/C(=C\c2ccc(Cl)c(Cl)c2)N2CCC1CC2 | 119
16 | Nc1ccc2ccc3cccc[n+]3c2c1 | 185

Same assay, conditions: S. cerevisiae LAP4-GFP strain, 3 h, measured here: mother cell gate response, at 10 µM, stronger effect = higher value

Row | Structure (SMILES) | GFP response relative to DMSO [%]
17 | O=C1NC(=S)N(c2ccccc2)C(=O)/C1=C/c1ccco1 | 111
18 | O=C1NC(=O)N(Cc2ccco2)C(=O)/C1=C/c1ccc(-c2cccc([N+](=O)[O-])c2)o1 | 176
19 | CC1(C)OC(c2ccccc2)=C/C(=C/C=C2C(=O)NC(=S)NC2=O)O1 | 160
20 | O=C1NC(=O)N(CCc2ccc(F)cc2)C(=O)/C1=C/c1cccs1 | 155
21 | C[C@]12CCC(=O)C(O)=C1CC[C@@H]1[C@@H]2CC[C@]2(C)C(=O)CC[C@@H]12 | 103
22 | CN1CCN(c2ccc([N+](=O)[O-])c(Sc3ccccn3)c2)CC1 | 95.1
23 | O=C1/C(=C\c2ccc(Cl)c(Cl)c2)N2CCC1CC2 | 130
24 | Nc1ccc2ccc3cccc[n+]3c2c1 | 178
